Reference: ChEMBL document CHEMBL1126160, “Synthesis and structure-activity relationships of 7-diazabicycloalkylquinolones, including danofloxacin, a new quinolone antibacterial agent for veterinary medicine” (J Med Chem, 1992)
Converted amounts (≈) assume the structure as drawn.

Assays:
Type in all cases: functional
[1] = test system: Actinobacillus pleuropneumoniae; assay: In vitro antibacterial activity against anaerobically grown Actinobacillus pleuropneumoniae ([…])
Outline: (§1)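 Agar dilution MICs. Anaerobic strains were tested on tryptose agar with 5% bovine blood and incubated 48 h at 39 °C in an anaerobe chamber under N2/CO2/H2 (80:10:10).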

Trueperella pyogenes = assay: In vitro antibacterial activity against anaerobically grown Actinomyces pyogenes (14D002); outline: as §1
Phocaeicola vulgatus = assay: In vitro antibacterial activity against anaerobically grown Bacteroides vulgatus (78D029); outline: as §1
[2] = test system: Bordetella bronchiseptica; assay: In vitro antibacterial activity against aerobically grown Bordetella bronchiseptica (73A009)
Outline: (§2)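 Agar dilution MICs. Aerobic strains were tested on brain heart infusion agar and incubated aerobically at 37 °C for 18–20 h.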

Escherichia coli [3] = assay: In vitro antibacterial activity against aerobically grown Escherichia coli (51A538); outline: as §2
Escherichia coli [4] = assay: Escherichia coli DNA cleavage endpoint value which is the minimum amount required (in micro g/mL) to induce detectable cleavage of supercoiled pBR322 substrate to linear form (gyrase); conditions: read-out: MIC
Outline: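 DNA gyrase A and B subunits were purified from E. coli overproducers. About 2 units of holoenzyme were incubated with pBR322 in Tris-HCl pH 7.5 containing MgCl2, spermidine, DTT, 0.2 mM ATP, BSA and tRNA. Drug was added as 2-fold serial dilutions, and reactions ran for 60 min at 25 °C. Reactions were stopped with SDS and proteinase K, then run on agarose and stained with ethidium. The endpoint was the lowest concentration giving detectable linear DNA.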

[5] = In vitro antibacterial activity against Aerobically grown Pasteurella haemolytica (59B018); conditions: Mannheimia haemolytica; outline: as §2
Pasteurella multocida [6] = assay: In vitro antibacterial activity against aerobically grown Pasteurella multocida (59A006); outline: as §2
Salmonella enterica = assay: In vitro antibacterial activity against aerobically grown Salmonella choleraesuis (58B015)
Staphylococcus aureus = assay: In vitro antibacterial activity against aerobically grown Staphylococcus aureus (54B004); outline: as §2
[7] = In vitro evaluation for antibacterial activity against anaerobically grown Treponema hyodysenteriae (94A007); conditions: Brachyspira hyodysenteriae
Clostridium perfringens = assay: microbe, parasite or virus in culture
Escherichia coli [8] = assay: In vivo protective dose was evaluated against Escherichia coli (51A266) in mouse(sc); conditions: read-out: PD50
Outline: (§3)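 Female CF-1 mice (15 g), groups of 10, challenged ip with 0.5 mL bacterial suspension (P. multocida 59A006 or E. coli 51A266 at 3.0 × 10^8 cfu/mL; S. choleraesuis 58B010 at 8.5 × 10^2 cfu/mL). Drug given sc or po at 30 min, 4 h and 24 h after challenge; survival recorded at 96 h; PD50 by probit analysis.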

Pasteurella multocida [9] = assay: In vivo protective dose was evaluated against Pasteurella multocida (59A006) in mouse(sc); conditions: read-out: PD50; outline: as §3

| SMILES | MIC [1] [µg/mL] | MIC (Trueperella pyogenes) [µg/mL] | MIC (Phocaeicola vulgatus) [µg/mL] | MIC [2] [µg/mL] | MIC (Escherichia coli [3]) [µg/mL] | minimum concentration inducing gyrase-mediated DNA cleavage (Escherichia coli [4]) [µg/mL] | MIC [5] [µg/mL] | MIC (Pasteurella multocida [6]) [µg/mL] | MIC (Salmonella enterica) [µg/mL] | MIC (Staphylococcus aureus) [µg/mL] | MIC [7] [µg/mL] | MIC (Clostridium perfringens) [µg/mL] | ED50 (Escherichia coli [8]) [mg/kg] | ED50 (Pasteurella multocida [9]) [mg/kg] |
| --- | --- | --- | --- | --- | --- | --- | --- | --- | --- | --- | --- | --- | --- | --- |
| CCn1cc(C(=O)O)c(=O)c2cc(F)c(N3CCN4CCC3CC4)c(F)c21.Cl.O | 0.05 | > 3.13 | 1.56 | 0.78 | 0.2 | 1.56 | 0.2 | 0.1 | 0.2 | 0.39 | 1.56 | 0.78 |  |  |
| Cl.O.O=C(O)c1cn(C2CC2)c2cc(N3CCN4CCC3CC4)c(F)cc2c1=O | 0.05 | 1.56 | 0.39 | 0.39 | 0.02 | 0.39 | 0.01 | < 0.002 | 0.02 | 0.05 | 0.39 | 0.05 | 0.09 |  |
| Cl.O.O=C(O)c1cn(CCF)c2cc(N3CCN4CCC3CC4)c(F)cc2c1=O | 0.02 | > 3.13 | > 3.13 | 1.56 | 0.2 | 0.39 | 0.02 | 0.05 | 0.1 | 0.78 | 1.56 | 0.2 |  |  |
| Cl.O.O=C(O)c1cn(-c2ccc(F)cc2)c2cc(N3CCN4CCC3CC4)c(F)cc2c1=O | 0.05 | 3.13 | 0.78 | 1.56 | 0.2 | 0.78 | 0.1 | 0.02 | 0.2 | 0.2 | 0.78 | 0.1 |  |  |
| CCn1cc(C(=O)O)c(=O)c2cc(F)c(N3CCN4CCCC3C4)cc21 (centres undefined) | 0.05 (≈ 0.139 µM) | > 3.13 | 3.13 (≈ 8.71 µM) | > 1.56 | 0.2 (≈ 0.556 µM) | 3.12 | 0.1 (≈ 0.278 µM) | 0.02 (≈ 0.0556 µM) | 0.2 (≈ 0.556 µM) | 0.39 (≈ 1.09 µM) | 0.39 (≈ 1.09 µM) | 0.39 (≈ 1.09 µM) | 1.36 | 0.71 |
| CN1C2CC[C@@H]1CCN(c1cc3c(cc1F)c(=O)c(C(=O)O)cn3C1CC1)C2 | 0.2 (≈ 0.519 µM) | 3.13 (≈ 8.12 µM) | 3.13 (≈ 8.12 µM) | > 1.56 | 0.39 (≈ 1.01 µM) | 3.12 | 0.2 (≈ 0.519 µM) | 0.05 (≈ 0.13 µM) | 0.39 (≈ 1.01 µM) | 0.39 (≈ 1.01 µM) | 1.56 (≈ 4.05 µM) | 0.2 (≈ 0.519 µM) |  | 0.43 |
| CN1C2CC[C@@H]1CCN(c1c(F)cc3c(=O)c(C(=O)O)cn(C4CC4)c3c1F)C2 | 0.1 (≈ 0.248 µM) | 1.56 (≈ 3.87 µM) | 0.78 (≈ 1.93 µM) | > 1.56 | 0.1 (≈ 0.248 µM) | 0.39 | 0.1 (≈ 0.248 µM) | 0.02 (≈ 0.0496 µM) | 0.1 (≈ 0.248 µM) | 0.2 (≈ 0.496 µM) | > 3.13 | 0.39 (≈ 0.967 µM) |  |  |
| CN1[C@@H]2CC[C@H]1CN(c1c(F)cc3c(=O)c(C(=O)O)cn(C4CC4)c3c1F)C2 | 0.39 (≈ 1 µM) | 1.56 (≈ 4.01 µM) | 25 (≈ 64.2 µM) | 3.13 (≈ 8.04 µM) | 0.2 (≈ 0.514 µM) | 0.78 | 0.1 (≈ 0.257 µM) | 0.1 (≈ 0.257 µM) | 0.39 (≈ 1 µM) | 0.39 (≈ 1 µM) | 0.78 (≈ 2 µM) | 0.78 (≈ 2 µM) |  |  |
| CCn1cc(C(=O)O)c(=O)c2cc(F)c(N3C[C@H]4CC[C@@H](C3)N4C)c(F)c21 | 0.2 (≈ 0.53 µM) | 6.25 (≈ 16.6 µM) | > 25 | 12.5 (≈ 33.1 µM) | 0.78 (≈ 2.07 µM) | 3.12 | 0.39 (≈ 1.03 µM) | 0.2 (≈ 0.53 µM) | 1.56 (≈ 4.13 µM) | 0.39 (≈ 1.03 µM) | 6.25 (≈ 16.6 µM) | 1.56 (≈ 4.13 µM) |  |  |
| CN1C[C@@H]2C[C@H]1CN2c1c(F)cc2c(=O)c(C(=O)O)cn(-c3ccc(F)cc3F)c2c1Cl | 0.1 (≈ 0.216 µM) | 3.13 (≈ 6.75 µM) | 0.78 (≈ 1.68 µM) | > 1.56 | 0.2 (≈ 0.431 µM) | 3.12 | 0.1 (≈ 0.216 µM) | 0.01 (≈ 0.0216 µM) | 0.39 (≈ 0.841 µM) | 0.2 (≈ 0.431 µM) | > 3.13 | 0.39 (≈ 0.841 µM) |  |  |
